The test system of one assay is Mus musculus. Put plainly: Percentage of average survival time of control/treated mice bearing sarcoma 180 at a dose 100 mg/kg. It is filed as functional.
The term T/C denotes the result in the treated group divided by that in the control group, in per cent. The compound `CN(NS(=O)(=O)c1ccccc1)S(=O)(=O)c1ccccc1` had a T/C of 203%.

Another assay concerns Mus musculus. Briefly: Average survival time of treated mice bearing the L1210 leukemia at a dose 150 mg/kg. It is filed as functional. Summed up: (§1)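 L1210 ascites cells passaged in CDF1 mice, taken from 7-day donors, spun, diluted 10-fold in isotonic saline and set to 10^6 cells/mL by Coulter count; 0.1 mL given ip. Compound suspended in 2–3 drops 20% aqueous Tween 80 plus isotonic saline, 0.5 mL ip once daily for 6 days from 24 h after implant. Groups of five; vehicle-injected controls. %T/C = treated/control mean survival ×100.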
Take `O=S(=O)(NNS(=O)(=O)c1ccccc1)c1ccccc1`: the Survival time was 9.6 days.

`CN(NS(=O)(=O)c1ccccc1)S(=O)(=O)c1ccccc1` returned a Survival time of 9.4 days.

Consider `CN(NS(=O)(=O)c1ccc2ccccc2c1)S(=O)(=O)c1ccc2ccccc2c1`, for which the Survival time was 9 days.

`CN(NC(=O)c1ccccc1)C(=O)c1ccccc1` registered a Survival time of 9.2 days.

The subject of another assay is Mus musculus. Put plainly: Percentage of average survival time of control/treated mice bearing the L1210 leukemia at a dose 100 mg/kg. It is filed as functional. Summed up:
as §1
Consider `O=S(=O)(NNS(=O)(=O)c1ccccc1)c1ccccc1`, for which the T/C was 97%.

Take `CN(NS(=O)(=O)c1ccc(Cl)cc1)S(=O)(=O)c1ccc(Cl)cc1`: the T/C was found to be 124%.

In turn, `CN(NC(=O)c1ccccc1)C(=O)c1ccccc1` came in with a T/C of 97%.

In a further assay the test system is Mus musculus. Briefly: Percentage of average survival time of control/treated mice bearing P388 leukemia at a dose 150 mg/kg. It is filed as functional.
In turn, `COc1ccc(S(=O)(=O)NN(C)S(=O)(=O)c2ccc(OC)cc2)cc1` registered a T/C of 136%.

The test system of another assay is Mus musculus. Briefly: Percent change in the weight after administering a dose of 50 mg/kg to mice bearing L1210 leukemia. It is filed as functional. Summed up:
(§2)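 L1210 ascites cells were propagated in CDF₁ mice and 0.1 mL of a suspension at 10⁶ cells/mL in isotonic saline was implanted ip. Compound was given ip once daily for 6 consecutive days starting 24 h after implantation, as a fine suspension in Tween 80/saline (0.5 mL). Groups of five were used, with vehicle controls. The read-out was average body-weight change from onset to end of therapy.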
Turning to `O=S(=O)(NNS(=O)(=O)c1ccccc1)c1ccccc1`, the Average weight change was -0.3%.

Consider `CN(NS(=O)(=O)c1ccccc1)S(=O)(=O)c1ccccc1`, for which the Average weight change is -4.8%.

In the case of `CN(NS(=O)(=O)c1ccc(Cl)cc1)S(=O)(=O)c1ccc(Cl)cc1`, the Average weight change was found to be 4%.

In the case of `CN(NS(=O)(=O)c1ccc2ccccc2c1)S(=O)(=O)c1ccc2ccccc2c1`, the Average weight change is 3%.

In the case of `CN(NC(=O)c1ccccc1)C(=O)c1ccccc1`, the Average weight change worked out at 2.5%.

For `COc1ccc(S(=O)(=O)NN(C)S(=O)(=O)c2ccc(OC)cc2)cc1`, the Average weight change worked out at 1.9%.

Turning to `Cc1ccc(S(=O)(=O)NN(C)S(=O)(=O)c2ccc(C)cc2)cc1`, the Average weight change is 3.7%.

The next assay concerns Mus musculus. Briefly: Average survival time of treated mice bearing the L1210 leukemia at a dose 50 mg/kg. It is filed as functional. Summed up:
as §1
`O=S(=O)(NNS(=O)(=O)c1ccccc1)c1ccccc1`: the Survival time came out at 9.2 days.

Compound `CN(NS(=O)(=O)c1ccc(Cl)cc1)S(=O)(=O)c1ccc(Cl)cc1` returned a Survival time of 11.4 days.

Consider `CN(NC(=O)c1ccccc1)C(=O)c1ccccc1`, for which the Survival time was 9.2 days.

The test system of a further assay is Mus musculus. Put plainly: Percent change in the weight after administering a dose of 100 mg/kg to mice bearing L1210 leukemia. It is filed as functional. Put shortly:
as §2
As for `O=S(=O)(NNS(=O)(=O)c1ccccc1)c1ccccc1`, the Average weight change worked out at 5.8%.

Take `CN(NS(=O)(=O)c1ccccc1)S(=O)(=O)c1ccccc1`: the Average weight change is recorded as -5.2%.

For `CN(NS(=O)(=O)c1ccc(Cl)cc1)S(=O)(=O)c1ccc(Cl)cc1`, the Average weight change turned out to be 1.3%.

In the case of `CN(NS(=O)(=O)c1ccc2ccccc2c1)S(=O)(=O)c1ccc2ccccc2c1`, the Average weight change was -3.3%.

On to `CN(NC(=O)c1ccccc1)C(=O)c1ccccc1`, for which the Average weight change was -2%.

As to `COc1ccc(S(=O)(=O)NN(C)S(=O)(=O)c2ccc(OC)cc2)cc1`, the Average weight change was -1.6%.

As for `Cc1ccc(S(=O)(=O)NN(C)S(=O)(=O)c2ccc(C)cc2)cc1`, the Average weight change came out at 0.8%.

Another assay deals with Mus musculus. Briefly: Percent change in the weight after administering a dose of 150 mg/kg to mice bearing L1210 leukemia. It is filed as functional. Put shortly: as §2
As for `O=S(=O)(NNS(=O)(=O)c1ccccc1)c1ccccc1`, the Average weight change is 0.8%.

In the case of `CN(NS(=O)(=O)c1ccccc1)S(=O)(=O)c1ccccc1`, the Average weight change is -13.5%.

As to `CN(NS(=O)(=O)c1ccc(Cl)cc1)S(=O)(=O)c1ccc(Cl)cc1`, the Average weight change worked out at 6.9%.

For `CN(NS(=O)(=O)c1ccc2ccccc2c1)S(=O)(=O)c1ccc2ccccc2c1`, the Average weight change was 4.1%.

As for `CN(NC(=O)c1ccccc1)C(=O)c1ccccc1`, the Average weight change was -2%.

For `COc1ccc(S(=O)(=O)NN(C)S(=O)(=O)c2ccc(OC)cc2)cc1`, the Average weight change worked out at 4.1%.

In the next assay the test system is Mus musculus. Briefly: Average survival time of treated mice bearing the L1210 leukemia at a dose 100 mg/kg. It is filed as functional. Put shortly:
as §1
In the case of `O=S(=O)(NNS(=O)(=O)c1ccccc1)c1ccccc1`, the Survival time was 9.2 days.

`CN(NC(=O)c1ccccc1)C(=O)c1ccccc1` yielded a Survival time of 9.2 days.

The next assay relates to Mus musculus. Put plainly: Average survival time of control mice bearing L1210 leukemia at a dose 50 mg/kg. It is filed as functional. Put shortly: as §1
`O=S(=O)(NNS(=O)(=O)c1ccccc1)c1ccccc1` showed a Survival time of 9.5 days.

The compound `CN(NS(=O)(=O)c1ccccc1)S(=O)(=O)c1ccccc1` registered a Survival time of 9 days.

Regarding `CN(NS(=O)(=O)c1ccc(Cl)cc1)S(=O)(=O)c1ccc(Cl)cc1`, the Survival time was 9.5 days.

`CN(NS(=O)(=O)c1ccc2ccccc2c1)S(=O)(=O)c1ccc2ccccc2c1`: the Survival time turned out to be 9 days.

The compound `CN(NC(=O)c1ccccc1)C(=O)c1ccccc1` displayed a Survival time of 9.5 days.

Turning to `COc1ccc(S(=O)(=O)NN(C)S(=O)(=O)c2ccc(OC)cc2)cc1`, the Survival time turned out to be 9 days.

Take `Cc1ccc(S(=O)(=O)NN(C)S(=O)(=O)c2ccc(C)cc2)cc1`: the Survival time came to 9.5 days.

The next assay has as its system Mus musculus. Put plainly: Average survival time of mice bearing L1210 leukemia at a dose 50 mg/kg. It is filed as functional. Put shortly: as §1
As for `Cc1ccc(S(=O)(=O)NN(C)S(=O)(=O)c2ccc(C)cc2)cc1`, the Survival time was 14 days.

The next assay deals with Mus musculus. Briefly: Percentage of average survival time of control/treated mice bearing sarcoma 180 at a dose 50 mg/kg. It is filed as functional.
In turn, `Cc1ccc(S(=O)(=O)NN(C)S(=O)(=O)c2ccc(C)cc2)cc1` displayed a T/C of 197%.

The subject of the next assay is Mus musculus. Briefly: Percentage of average survival time of control/treated mice bearing the L1210 leukemia at a dose 150 mg/kg. It is filed as functional. Put shortly: as §1
Regarding `O=S(=O)(NNS(=O)(=O)c1ccccc1)c1ccccc1`, the T/C is 101%.

`CN(NC(=O)c1ccccc1)C(=O)c1ccccc1` displayed a T/C of 97%.

The subject of a further assay is Mus musculus. Put plainly: Percentage of average survival time of control/treated mice bearing the L1210 leukemia at a dose 50 mg/kg. It is filed as functional. Summed up:
as §1
The compound `O=S(=O)(NNS(=O)(=O)c1ccccc1)c1ccccc1` showed a T/C of 97%.

As for `CN(NS(=O)(=O)c1ccc(Cl)cc1)S(=O)(=O)c1ccc(Cl)cc1`, the T/C stood at 120%.

On to `CN(NC(=O)c1ccccc1)C(=O)c1ccccc1`, for which the T/C amounted to 97%.

The values above are taken from ChEMBL document CHEMBL1122985, “Synthesis and evaluation of N,N'-bis(arylsulfonyl)hydrazines as antineoplastic agents” (1985).
